Measurements reported in ChEMBL document CHEMBL4825764, “Flavonoid Monomers as Potent, Nontoxic, and Selective Modulators of the Breast Cancer Resistance Protein (ABCG2)” (J Med Chem, 2021).

Key:
Homo sapiens [1] = species on record: Homo sapiens; test: Selectivity index, ratio of EC50 for inhibition of P-gp (unknown origin) expressed in LCC6MDR cells assessed as reversal of paclitaxel resistance to EC50 for Inhibition of BCRP (unknown origin) expressed in MCF7/MX100 cells assessed as reversal of topotecan resistance; assay type: cell-based
In short: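 Selectivity index is the EC50 against the other transporter's line divided by the EC50 in the BCRP line. All values come from 5-day MTS reversal assays. These use topotecan in HEK293/R2 (0–2000 nM) or MCF7-MX100 (0–100 μM), doxorubicin in 2008/MRP1, and paclitaxel in LCC6MDR, each with modulator at 0–1000 nM.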

Homo sapiens [2] = species on record: Homo sapiens; test: Selectivity index, ratio of EC50 for inhibition of P-gp (unknown origin) expressed in LCC6MDR cells assessed as reversal of mitoxantrone resistance to EC50 for inhibition of BCRP (unknown origin) expressed in HEK293/R2 cells assessed as reversal of mitoxantrone resistance; assay type: cell-based
In short: (§1)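 Selectivity index is the EC50 in 2008/MRP1 or LCC6MDR divided by the EC50 in HEK293/R2. All three lines were measured by 5-day mitoxantrone co-incubation with modulator, with MTS/PMS read-out at 490 nm.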

Homo sapiens [3] = species on record: Homo sapiens; test: Selectivity index, ratio of EC50 for inhibition of MRP1 (unknown origin) expressed in 2008/MRP1 cells assessed as reversal of mitoxantrone resistance to EC50 for inhibition of BCRP (unknown origin) expressed in HEK293/R2 cells assessed as reversal of mitoxantrone resistance; assay type: cell-based; in short: as §1
[4] = target: T1, Broad substrate specificity ATP-binding cassette transporter ABCG2 (Homo sapiens, UniProt Q9UNQ0); test: Inhibition of BCRP (unknown origin) expressed in human HEK293/R2 cells assessed as increase in intracellular topotecan accumulation by measuring fold change at 1 uM after 2 hrs in presence of topotecan by flow cytometry analysis relative to control; assay type: cell-based; details: hek293/r2, 2 h
T1 sequence (Q9UNQ0 whole entry): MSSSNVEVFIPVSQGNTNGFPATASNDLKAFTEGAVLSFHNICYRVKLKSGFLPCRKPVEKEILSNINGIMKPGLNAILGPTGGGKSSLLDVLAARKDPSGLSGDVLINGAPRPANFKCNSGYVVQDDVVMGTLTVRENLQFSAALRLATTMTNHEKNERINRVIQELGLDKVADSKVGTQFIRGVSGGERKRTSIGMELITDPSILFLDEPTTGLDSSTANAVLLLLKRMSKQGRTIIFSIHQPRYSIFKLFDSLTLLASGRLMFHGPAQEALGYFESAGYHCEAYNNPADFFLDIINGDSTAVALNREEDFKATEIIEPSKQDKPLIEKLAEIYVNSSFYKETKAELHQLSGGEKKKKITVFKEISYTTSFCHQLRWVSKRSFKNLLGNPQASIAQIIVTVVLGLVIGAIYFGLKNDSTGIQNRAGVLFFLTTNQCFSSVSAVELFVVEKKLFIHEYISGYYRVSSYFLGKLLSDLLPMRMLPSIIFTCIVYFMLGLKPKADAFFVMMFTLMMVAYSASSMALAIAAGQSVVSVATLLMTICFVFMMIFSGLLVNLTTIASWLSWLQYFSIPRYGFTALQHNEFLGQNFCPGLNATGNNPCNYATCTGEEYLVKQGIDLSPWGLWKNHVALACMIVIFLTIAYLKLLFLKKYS
In short: (§2)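 5 × 10^5 HEK293/pcDNA3.1 or HEK293/R2 cells in 1 mL were incubated 2 hr at 37 °C with 50 μM topotecan or 5 μM mitoxantrone plus 1 or 2 μM modulator, with DMSO as the vehicle control. Cells were washed in cold PBS and resuspended in FACS buffer. Flow cytometry read FL1 (topotecan) or FL4 (mitoxantrone) over 50,000 events, normalized to wild-type cells.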

[5] = target: T1, Broad substrate specificity ATP-binding cassette transporter ABCG2; test: Inhibition of BCRP (unknown origin) expressed in wild type HEK293/pcDNA3.1 cells assessed as increase in intracellular topotecan accumulation at 1 to 2 uM after 2 hrs in presence of topotecan by flow cytometry analysis relative to control; assay type: cell-based; details: hek293, 2 h, dose 1-2 µM; in short: as §2
BCRP (ABCG2) ATPase = target: T2, BCRP (ABCG2) ATPase (Homo sapiens, UniProt Q9UNQ0); test: Effect on vanadate sensitive BCRP ATPase activity in human S1-M1-80 cell membranes preincubated for 30 mins followed by ATP addition and measured after 1 hr by colorimetric assay
T2 sequence (Q9UNQ0 whole entry): T1 sequence (Q9UNQ0 whole entry)

COC(=O)c1cccc(COc2c(-c3ccc(OCCCCc4cn(Cc5ccccc5)nn4)cc3)oc3ccccc3c2=O)c1
Ratio EC50 (Homo sapiens [1]): 112 | Ratio EC50 (Homo sapiens [2]): 52 | Ratio EC50 (Homo sapiens [3]): 68 | fold change (FC) [4]: 8.1 | inhibition (INH) [5]: Not Active | activity at 1 h (BCRP (ABCG2) ATPase): 120%
